What is called MIC is the lowest concentration that inhibits growth of the organism. Low readings indicate inhibition by little substance, high ones a need for much substance. The MBC is the lowest tested concentration that kills the bacteria rather than only halting them. A higher MBC goes with less potent killing.

Experimental findings from ChEMBL document CHEMBL1177882, “Novel bisstyryl derivatives of bakuchiol: targeting oral cavity pathogens” (2010) are described below.

The structures appear in SMILES notation. Converted amounts (≈) assume the structure as drawn. The source made the active and inactive calls. No cut-off for these calls is given here.

In assay [1] the test system is Streptococcus mutans. The assay can be described thus: Antibacterial activity against Streptococcus mutans ATCC 25175 assessed as 280 nm absorbing material release at 2 time MIC after 60 mins by spectrophotometric analysis. In kind it is functional, organism-based. In short, it runs like this: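 S. mutans prepared in 50 mmol/l phosphate pH 7.1 (~1 × 10^9 cfu/ml) was exposed to compound at 2 × MIC for 60 min at 37 °C. Supernatant taken after centrifugation (10,000 g, 10 min) and read at A280. Release is expressed as % of a total-release control made by lysozyme treatment (100 µg/ml, 60 min, 37 °C) plus sonication.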

The test system of assay [2] is Streptococcus mutans. The assay can be described thus: Antibacterial activity against Streptococcus mutans ATCC 25175 assessed as increase of cell membrane permeability at 2 time MIC after 60 mins propidium iodide staining by flow cytometry. In kind it is functional, organism-based. In short, it runs like this:
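Overnight BHI culture of S. mutans washed into 50 mmol/l sodium phosphate pH 7.1 (~1 × 10^9 cfu/ml), diluted 1:20 into buffer with compound at 2 × MIC. Incubated 60 min at room temperature; aliquots diluted in buffer and stained with propidium iodide at 10 µg/ml final on ice. The percentage of PI-stained cells was measured by flow cytometry.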

In assay [3] the test system is Streptococcus mutans. The assay can be described thus: Antibacterial activity against Streptococcus mutans ATCC 25175 after 24 hrs by broth microdilution method. The note with it: ATCC 25175, 24 h. Background: Dilution methods test growth across graded concentrations, often in twofold steps.
Assay [4] deals with Streptococcus sanguinis. Description: Antibacterial activity against Streptococcus sanguinis ATCC 10556 after 48 hrs by broth microdilution method. The note with it: ATCC 10556, 48 h. In kind it is functional.
The subject of assay [5] is Streptococcus sanguinis. The assay can be described thus: Antibacterial activity against Streptococcus sanguinis ATCC 10556 after 24 hrs by broth microdilution method. The note with it: ATCC 10556, 24 h.
The subject of assay [6] is Fusobacterium nucleatum. Description: Antibacterial activity against Fusobacterium nucleatum ATCC 10953 after 48 hrs by broth microdilution method. It counts as functional. The note with it: ATCC 10953, 48 h. In short, it runs like this: (§1)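 Broth microdilution MIC for obligate anaerobes, run in their growth media (Wilkins–Chalgren for F. nucleatum and P. intermedia; supplemented Todd Hewitt broth for P. gingivalis). Inoculum suspended in Brucella broth, final 5 × 10^6 cfu/ml. Twofold dilutions, final 0.12–128 µg/ml. Incubated anaerobically (90% N2/5% H2/5% CO2) at 37 °C for 48 h; MIC is the lowest concentration without turbidity.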

Assay [7] has as its system Actinomyces viscosus. The assay can be described thus: Antibacterial activity against Actinomyces viscosus ATCC 15987 after 48 hrs by broth microdilution method. In kind it is functional. The note with it: ATCC 15987, 48 h.
For assay [8], the system named is Streptococcus mutans. Description: Antibacterial activity against Streptococcus mutans ATCC 25175 after 48 hrs by broth microdilution method. It counts as functional. The note with it: ATCC 25175, 48 h.
Assay [9] has as its system Actinomyces viscosus. The assay can be described thus: Antibacterial activity against Actinomyces viscosus ATCC 15987 after 24 hrs by broth microdilution method. Conditions: ATCC 15987, 24 h.
The test system of assay [10] is Prevotella intermedia. Description: Antibacterial activity against Prevotella intermedia ATCC 25611 after 48 hrs by broth microdilution method. In kind it is functional. Conditions: ATCC 25611, 48 h. In short, it runs like this:
as §1

The subject of assay [11] is Porphyromonas gingivalis. Description: Antibacterial activity against Porphyromonas gingivalis ATCC 33277 after 48 hrs by broth microdilution method. It counts as functional. Conditions: ATCC 33277, 48 h. In short, it runs like this:
as §1

Assay [12] deals with Streptococcus mutans. The assay can be described thus: Antibacterial activity against Streptococcus mutans ATCC 25175 assessed as decrease in cell viability at 2 time MIC after 60 mins by serial dilution method relative to control. It counts as functional. In short, it runs like this: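 S. mutans suspension from an 18 h culture (~1 × 10^9 cfu/ml) diluted 1:20 into phosphate buffer containing compound at 2 × MIC. Incubated 60 min at 37 °C, then serially diluted in saline and plated on BHI agar. Colonies counted after 48 h at 37 °C in 5% CO2; viability given as CFU/ml relative to untreated cells.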

Assay [13] has as its system Streptococcus mutans. Description: Antibacterial activity against Streptococcus mutans ATCC 25175 assessed as inhibition of biofilm formation after 18 hrs. It counts as functional. In short, it runs like this:
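Single-species S. mutans biofilm grown in flat-bottom polystyrene wells, BHI with 2% sucrose, 6 × 10^7 cfu/ml final, compound twofold 0.12–128 µg/ml, 18 h at 37 °C in 5% CO2. Wells rinsed with PBS pH 7.2, methanol-fixed, stained with 0.1% crystal violet, eluted in 95% ethanol, A595 read. % inhibition relative to untreated control; MBIC50 is the lowest concentration giving ≥50% inhibition.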

Take `C=C[C@@](C)(/C=C/c1ccc(O)cc1)CCC=C(C)C` [BAKUCHIOL]: the result in assay [1] and in assay [2] was Active. Also, the MIC in [3] stood at 1 µg/mL (≈ 3.9 µM); in [5], 1 µg/mL (≈ 3.9 µM); in assay [6], 32 µg/mL (≈ 125 µM); in [9] it was 1 µg/mL (≈ 3.9 µM); in assay [10], 1 µg/mL (≈ 3.9 µM); in [11] it was 1 µg/mL (≈ 3.9 µM). Also, the MBC worked out at 2 µg/mL (≈ 7.8 µM) in assay [4]; 64 µg/mL (≈ 250 µM) in assay [6]; 2 µg/mL (≈ 7.8 µM) in assay [7]; 2 µg/mL (≈ 7.8 µM) in [8]; 2 µg/mL (≈ 7.8 µM) in assay [10]; 1 µg/mL (≈ 3.9 µM) in [11]. Moreover, the Activity in assay [12] is on record as over 80%. Further, the MBIC50 in assay [13] was 4 µg/mL.
As to `C=C[C@@](C)(/C=C/c1ccc(OC)cc1)CCC=C(C)C`, the outcome in assay [1] and in assay [2] was Active. Also, the MIC is over 128 µg/mL in assay [3]; over 128 µg/mL in assay [5]; over 128 µg/mL in assay [6]; over 128 µg/mL in assay [9]; over 128 µg/mL in assay [10]; 32 µg/mL (≈ 118 µM) in assay [11]. Also, the minimum bactericidal concentration (MBC) was over 128 µg/mL in assay [4]; over 128 µg/mL in assay [6]; over 128 µg/mL in [7]; over 128 µg/mL in assay [8]; over 128 µg/mL in assay [10]; 32 µg/mL (≈ 118 µM) in [11]. In addition, in assay [12], the result was inactive.
On to `COc1ccc(/C=C/[C@@](C)(/C=C/c2ccc(O)cc2)CCC=C(C)C)cc1CO`, for which the MIC in [3] is 4 µg/mL (≈ 10.2 µM); in assay [5], 4 µg/mL (≈ 10.2 µM); in [6], over 128 µg/mL; in [9], 4 µg/mL (≈ 10.2 µM); in assay [10], 2 µg/mL (≈ 5.1 µM); in assay [11], 2 µg/mL (≈ 5.1 µM). Besides, the MBC in assay [4] was 8 µg/mL (≈ 20.4 µM); in [6], over 128 µg/mL; in [7], 8 µg/mL (≈ 20.4 µM); in assay [8] it was 4 µg/mL (≈ 10.2 µM); in assay [10], 4 µg/mL (≈ 10.2 µM); in [11], 4 µg/mL (≈ 10.2 µM). For the same molecule, the MBIC50 in assay [13] came out at 8 µg/mL.
As to `C=C[C@@](C)(/C=C/c1ccc(OC(C)=O)cc1)CCC=C(C)C` [ACETYLBAKUCHIOL], the MIC in [3] was 128 µg/mL (≈ 429 µM); in assay [5], 16 µg/mL (≈ 53.6 µM); in assay [6], over 128 µg/mL; in assay [9], 32 µg/mL (≈ 107 µM); in assay [10] it was 64 µg/mL (≈ 214 µM); in assay [11], 8 µg/mL (≈ 26.8 µM). For the same molecule, the MBC is 16 µg/mL (≈ 53.6 µM) in assay [4]; over 128 µg/mL in assay [6]; 64 µg/mL (≈ 214 µM) in [7]; over 128 µg/mL in assay [8]; 64 µg/mL (≈ 214 µM) in [10]; 8 µg/mL (≈ 26.8 µM) in assay [11].
In the case of `COc1ccccc1/C=C/[C@@](C)(/C=C/c1ccc(O)cc1)CCC=C(C)C`, the MIC in [3] came out at 4 µg/mL (≈ 11 µM); in assay [5], 2 µg/mL (≈ 5.52 µM); in assay [6], 16 µg/mL (≈ 44.1 µM); in assay [9], 2 µg/mL (≈ 5.52 µM); in assay [10], 2 µg/mL (≈ 5.52 µM); in [11], 1 µg/mL (≈ 2.76 µM). Moreover, the MBC in assay [4] stood at 4 µg/mL (≈ 11 µM); in assay [6], 32 µg/mL (≈ 88.3 µM); in assay [7], 4 µg/mL (≈ 11 µM); in [8], 8 µg/mL (≈ 22.1 µM); in assay [10], 4 µg/mL (≈ 11 µM); in assay [11] it was 2 µg/mL (≈ 5.52 µM). In addition, in [13], the MBIC50 stood at 8 µg/mL.
On to `CC[C@](C)(CCCC(C)C)CCc1ccc(O)cc1`, for which the MIC is 2 µg/mL (≈ 7.62 µM) in assay [3]; 1 µg/mL (≈ 3.81 µM) in [5]; over 128 µg/mL in assay [6]; 2 µg/mL (≈ 7.62 µM) in assay [9]; 2 µg/mL (≈ 7.62 µM) in assay [10]; 1 µg/mL (≈ 3.81 µM) in [11]. Moreover, the MBC in [4] is 2 µg/mL (≈ 7.62 µM); in [6], over 128 µg/mL; in [7], 4 µg/mL (≈ 15.2 µM); in assay [8] it was 4 µg/mL (≈ 15.2 µM); in assay [10], 4 µg/mL (≈ 15.2 µM); in assay [11] it was 2 µg/mL (≈ 7.62 µM). Besides, the MBIC50 in [13] was found to be 4 µg/mL.
With `C=C[C@@](C)(/C=C/c1ccc(O)cc1)CC/C=C(/C)C=O`, the MIC turned out to be 64 µg/mL (≈ 237 µM) in assay [3]; 32 µg/mL (≈ 118 µM) in assay [5]; 32 µg/mL (≈ 118 µM) in [6]; 32 µg/mL (≈ 118 µM) in assay [9]; 32 µg/mL (≈ 118 µM) in assay [10]; 16 µg/mL (≈ 59.2 µM) in [11]. In addition, the MBC in assay [4] came to 64 µg/mL (≈ 237 µM); in assay [6] it was 64 µg/mL (≈ 237 µM); in assay [7], 64 µg/mL (≈ 237 µM); in [8], 128 µg/mL (≈ 473 µM); in assay [10] it was 64 µg/mL (≈ 237 µM); in assay [11] it was 16 µg/mL (≈ 59.2 µM).
